Laboratory results as given in ChEMBL document CHEMBL1158468, “Synthesis, structure-activity relationships, and in vivo evaluation of N3-phenylpyrazinones as novel corticotropin-releasing factor-1 (CRF1) receptor antagonists” (J Med Chem, 2009).
pIC50: −log10 of the molar value.

Biological target: T1, Corticotropin-releasing factor receptor 1 (Rattus norvegicus, UniProt P35353)
T1 sequence (P35353 whole entry): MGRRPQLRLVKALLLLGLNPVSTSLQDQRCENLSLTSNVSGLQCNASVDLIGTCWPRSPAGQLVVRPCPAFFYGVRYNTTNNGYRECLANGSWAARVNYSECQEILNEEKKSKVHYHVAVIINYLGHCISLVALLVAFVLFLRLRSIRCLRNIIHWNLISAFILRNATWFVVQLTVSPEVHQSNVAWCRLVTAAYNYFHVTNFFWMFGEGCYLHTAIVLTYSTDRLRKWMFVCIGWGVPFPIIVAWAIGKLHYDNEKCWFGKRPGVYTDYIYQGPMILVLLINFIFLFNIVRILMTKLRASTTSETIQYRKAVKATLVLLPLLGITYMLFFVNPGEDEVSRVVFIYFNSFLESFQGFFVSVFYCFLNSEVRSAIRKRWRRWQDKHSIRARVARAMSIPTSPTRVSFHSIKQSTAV
Assay: Displacement of [125I]Tyr-ovine-CRF from CRF1 receptor in rat frontal cortex homogenate by gamma counting
Type: tissue-based
Summary of the method: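 Washed homogenates of frozen rat frontal cortex (CRF1, 25 μg/well) or porcine choroid plexus (CRF2, 10 μg/well) in 50 mM Hepes pH 7.0, 10 mM MgCl2, 2 mM EGTA, protease inhibitors, 0.005% Triton X-100. Ligand 150 pM 125I-ovine-CRF (CRF1) or 100 pM 125I-sauvagine (CRF2). Incubation 2 h at 21 °C, then filtration and gamma counting. Nonspecific binding: 1 μM CRF1 reference antagonist or 1 μM α-helical CRF(9-41). IC50 from 5- or 10-point curves by nonlinear regression.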

Row | SMILES | pIC50
1 | COc1ccc(Nc2nc(C)cn([C@H](C)C3CC3)c2=O)c(C(F)(F)F)n1 | 8.42
2 | COc1ccc(Nc2nc(C#N)cn([C@H](C)C3CC3)c2=O)c(C(F)(F)F)n1 | 8.17
3 | CC[C@H](C1CC1)n1cc(Cl)nc(N(CC)c2c(C)cc(C)cc2C)c1=O | 8.34
4 | COCC(COC)n1cc(Cl)nc(Nc2c(C)cc(C)cc2C)c1=O | 7.80
5 | CCCC(CCC)n1cc(Cl)nc(Nc2c(C)cc(C)cc2C)c1=O | 8.62
6 | COc1ccc(Nc2nccn([C@H](C)C3CC3)c2=O)c(C(F)(F)F)n1 | 6.82
7 | CCc1cn([C@H](C)C2CC2)c(=O)c(Nc2ccc(OC)nc2C(F)(F)F)n1 | 6.74
8 | CC[C@H](C1CC1)n1cc(Cl)nc(Nc2c(C)cc(Cl)cc2Cl)c1=O | 9.28
9 | CCC(CC)n1cc(Cl)nc(Nc2c(C)cc(C)cc2C)c1=O | 8.54
10 | C[C@@H](C1CC1)n1cc(Cl)nc(Nc2c(Cl)cc(C#N)cc2Cl)c1=O | 8.20
11 | Cc1cc(C)c(Nc2nc(Cl)cn([C@H](C)C3CC3)c2=O)c(C)c1 | 8.77
12 | C[C@H](C1CC1)n1cc(Cl)nc(Nc2c(Cl)cc(C#N)cc2Cl)c1=O | 8.62
13 | CCOc1cc(C)c(Nc2nc(Cl)cn([C@@H](COC)C3CC3)c2=O)cc1C | 8.82
14 | CCC(C1CC1)n1cc(Cl)nc(Nc2c(Cl)cc(C#N)cc2Cl)c1=O (single isomer, unassigned) | 8.55
15 | CCC(CC)n1cc(Cl)nc(Nc2cc(C)c(OC)cc2C)c1=O | 9.10
16 | CCCC(CCC)n1cc(Cl)nc(Nc2cc(C)c(OC)cc2C)c1=O | 9.21
17 | CC[C@H](C1CC1)n1cc(Cl)nc(Nc2c(C)cc(C)cc2C)c1=O | 9.20
18 | COC[C@@H](C1CC1)n1cc(Cl)nc(Nc2cc(C)c(OCc3ccccc3)cc2C)c1=O | 6.04
19 | COc1cc(Cl)c2c(c1)CCN2c1nc(Cl)cn([C@H](C)C2CC2)c1=O | 9.21
20 | CCC(CC)Cn1cc(Cl)nc(Nc2c(C)cc(C)cc2C)c1=O | 7.41
21 | CC[C@H](C1CC1)n1cc(Cl)nc(Nc2c(C)cc(OC)cc2C)c1=O | 9.28
22 | COC[C@@H](C1CC1)n1cc(Cl)nc(Nc2c(C)cc(C)cc2C)c1=O | 8.89
23 | Cc1cc(C)c(Nc2nc(Cl)cn([C@@H](CO)C3CC3)c2=O)c(C)c1 | 7.46
24 | C=Cc1cn([C@H](C)C2CC2)c(=O)c(Nc2ccc(OC)nc2C(F)(F)F)n1 | 5.92
25 | COc1cc(Br)c2c(c1)CCN2c1nc(Cl)cn([C@H](C)C2CC2)c1=O | 9.03
